{"data": "Experimental data gathered from unrelated publications", "target": "Bone morphogenetic protein receptor type-1A (BMPR1A, Homo sapiens, UniProt P36894)", "note": "Lines come from different studies, so protocols differ."}
{"SMILES": "CC(C)(C)c1nc2c(s1)c1nc(N)ncc1c1ccc(NS(=O)(=O)c3c(F)cccc3F)c(F)c12", "observed": "enzyme activity", "mode": "inhibitor", "method": "radiometric", "tested at": "1 µM", "measurement": "remaining activity", "result": "96%"}
{"SMILES": "Cc1noc([C@H]2C[C@@H](c3ccc(C(F)(F)F)cc3)CN(C(=O)N3CCS(=O)(=O)C3)C2)n1", "observed": "binding", "method": "competition with immobilised ligand", "tested at": "1 µM", "measurement": "remaining binding", "result": "100%"}
{"SMILES": "CC(C)(C)c1nc(-c2cccc(NS(=O)(=O)c3c(F)cccc3F)c2F)c(-c2ccnc(N)n2)s1", "observed": "enzyme activity", "mode": "inhibitor", "method": "radiometric", "tested at": "1 µM", "measurement": "remaining activity", "result": "48%"}
{"SMILES": "Nc1cnc(N2CCc3cc(S(=O)(=O)Nc4c(F)cc(Cl)cc4F)cc(N4CCCC4=O)c32)nc1", "observed": "cell-free assay", "method": "competition with immobilised ligand", "tested at": "1 µM", "measurement": "remaining binding", "result": "91%"}
{"SMILES": "CCOc1cc(-c2nncn2C)ccc1Nc1ncc2cc(C)nc(NCC(C)(C)C)c2n1", "observed": "cell-free assay", "method": "TR-FRET", "tested at": "1 µM", "measurement": "inhibition", "result": "≤ 15%"}
{"SMILES": "O=C(Nc1cnn(-c2csc(C(=O)NC3COC3)c2)c1)Nc1ccccc1Cl", "observed": "enzyme activity", "mode": "inhibitor", "tested at": "5 µM", "measurement": "remaining activity", "result": "105%"}
{"SMILES": "Nc1ncnc2occ(-c3ccc(NC(=O)Nc4cc(C(F)(F)F)ccc4F)cc3)c12", "observed": "cell-free assay", "tested at": "20 µM", "measurement": "remaining signal", "result": "100%"}
{"SMILES": "Cc1sc(C(=O)NC2COC2)cc1-n1cc(NC(=O)Nc2c(F)cccc2Cl)cn1", "observed": "enzyme activity", "mode": "inhibitor", "tested at": "10 µM", "measurement": "remaining activity", "result": "92.5%"}
{"SMILES": "Cc1ccc(C(=O)Nc2ccc(CN3CCN(C)CC3)c(C(F)(F)F)c2)cc1C#Cc1cnc2cccnn12", "observed": "enzyme activity", "tested at": "23.5 nM", "measurement": "remaining activity", "result": "97%"}
